An excerpt weighted towards active compounds, which were near 29% of everything screened.
CYP2C9 inh = human CYP2C9 inhibition | P11712 | CYP2C9 Supersomes, luciferin-H conversion, luminescence | inhibition, % at 5 µM | AID 777 | 96,000 compounds, 20% hits;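 active = blocking of liver enzyme CYP2C9 beyond about 50% at 5 µM, limit read from the data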
CYP2C19 inhib = blocks human cytochrome P450 2C19 | CYP2C19 Supersomes, luciferin-H EGE luminescence, 30 min | inhibition, % at 5 µM | 96,000 compounds, 21% hits | AID 778;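 active = CYP2C19 inhibition above a set limit at 5 µM in the primary screen, cut at about 50% in these data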;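 also: plate controls were negative control wells for no effect and 2.5 mM tranylcypromine positive control for full effect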
Target sequence (P33261 whole entry, looked up): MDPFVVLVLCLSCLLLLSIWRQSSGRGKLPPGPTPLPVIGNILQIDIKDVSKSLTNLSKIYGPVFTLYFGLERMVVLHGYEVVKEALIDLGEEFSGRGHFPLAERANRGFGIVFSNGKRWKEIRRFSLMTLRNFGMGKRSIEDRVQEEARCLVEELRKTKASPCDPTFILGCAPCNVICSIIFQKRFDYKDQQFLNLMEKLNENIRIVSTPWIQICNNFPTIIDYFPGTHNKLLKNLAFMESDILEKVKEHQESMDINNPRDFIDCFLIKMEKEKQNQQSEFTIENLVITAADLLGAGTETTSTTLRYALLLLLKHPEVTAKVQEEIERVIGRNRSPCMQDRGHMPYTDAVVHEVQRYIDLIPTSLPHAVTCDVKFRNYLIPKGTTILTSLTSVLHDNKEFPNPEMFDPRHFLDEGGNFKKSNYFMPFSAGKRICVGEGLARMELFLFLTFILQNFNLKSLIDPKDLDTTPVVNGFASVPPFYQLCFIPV
CYP2C9 act = CYP2C9 (human) activation; recombinant CYP2C9, luciferin-H conversion, luminescence; stronger effect = higher value; factor 1 = untreated enzyme, 0 = blocked; activation factor at 5 µM; 96,000 compounds, 1.4% hits; AID 1024;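 active = activation factor of 2 or more for CYP2C9 at a 5 µM dose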;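 also: 0 = sulfaphenazole-blocked wells and 1 = vehicle-only wells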
Ecoli WT expand = growth inhibitors of E. coli BW25113 wild type; OD600 absorbance; growth inhibition, % at 100 µM; 98,000 compounds, 0.15% hits; AID 710;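 active = growth inhibition above about 50% at one test dose, limit read from the data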;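 also: growth measured after 20 h incubation at 37 °C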
CYP2C19 act = increases human CYP2C19 enzyme activity | recombinant CYP2C19, luciferin-H EGE luminescence; stronger effect = higher value; 0 = fully inhibited enzyme, 1 = untreated enzyme | activation factor at 5 µM | 96,000 tested, under 10 active;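 active = activation factor of at least 2 at 5 µM in the primary screen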;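 also: 0 = wells with 2.5 mM tranylcypromine and 1 = vehicle-only wells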
tolC growth inh = growth inhibitors of E. coli BW25113 tolC mutant. OD615. growth inhibition, % at 10 µM (by protocol). 65,000 compounds, 2.2% hits. AID 573;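 active = growth inhibition at or above a cutoff equal to the mean over every tested compound plus 3 SD, cut at about 60% in these data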;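 also: growth measured after 20 h incubation at 37 °C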
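test system = E. coli BW25113 ΔtolC::kan bacteria | medium = LB with kanamycin 50 µg/mL | signal = OD at 615 nm | schedule = 37 °C, 20 h exposure | evaluation = % inhibition of E. coli growth | compound dosing = one dose of 10 µM final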
Starred values were filed as active, the others as inactive; . = no result given.

SMILES	CYP2C9 inh	CYP2C19 inhib	CYP2C9 act	Ecoli WT expand	CYP2C19 act	tolC growth inh
CCCCN1CC(C(=O)NC2CCCCC2)CC1=O (stereo not given)	-20	-13	1.2	6	1.1	-11
CCOC(=O)C1CCN(C(=O)NC23CC4CC(CC(C4)C2)C3)CC1	11	48	0.9	1	0.5	5
Cc1nn(C)c(C)c1S(=O)(=O)N1CCCC(C(=O)N2CCN(c3ccc(Cl)cc3)CC2)C1 (stereo not given)	91*	84*	0.1	0	0.2	-12
Cc1ccc(NC(=S)N/N=C/c2ccc(OCCC(C)C)cc2)c(C)c1	65*	24	0.4	1	0.8	.
CCC(C)(C)n1nnnc1C(CC(C)C)N1CCC(C(N)=O)CC1 (stereo not given)	17	-2	0.8	-1	1	-6
CCOC(=O)c1c(C)nc2sc3c(=O)n(-c4ccc(OC)cc4)cnc3c2c1-c1ccc(OC)cc1	80*	74*	0.2	-12	0.3	.
Cc1ccc(-c2nnc3sc(-c4ccncc4)nn23)cc1	4	33	1	6	0.7	4
CC12CN3CC(C)(CN(C1)C3c1ccc3c(c1)OCO3)C2=O (stereo not given)	-13	53*	1.1	-2	0.5	-12
COc1ccccc1C(=O)N1CCN(c2cccc(C(F)(F)F)c2)CC1	68*	92*	0.3	4	0.1	9
CCCCC(CCC(=O)O)(C(=O)OCC)c1csc(N)n1 (stereo not given)	-1	6	1	0	0.9	-22
O=C(CSCc1ccc(F)cc1)Nc1ccccc1	-56	94*	1.6	-8	0.1	.
COc1ccccc1NC(=O)CSc1nc2ccccc2n1C(C)=O	45	40	0.5	1	0.6	5
CCCNC(=O)C(=O)NCCC1=CCCCC1	10	54*	0.9	2	0.5	.
CC(C)c1ccc(-c2noc(C3CCCN(C(=O)c4ccc(F)cc4F)C3)n2)cc1 (stereo not given)	90*	82*	0.1	-22	0.2	68*
COc1ccc(NC(=O)CSc2nnc(-c3ccco3)n2C)cc1	93*	92*	0.1	9	0.1	-14
CCn1c(-c2cc(-c3ccc(OC(C)C)cc3)nc3ccccc23)n[nH]c1=S	96*	74*	0	3	0.3	.
CS(=O)(=O)Nc1ccccc1C(=O)Nc1cccc(Cl)c1	68*	48	0.3	2	0.5	37
COc1ccc(S(=O)(=O)N2CCN(C(=O)c3c(-c4ccccc4)noc3C)CC2)cc1	14	39	0.9	5	0.6	.
COc1ccccc1CNC(=O)CC(NS(=O)(=O)c1ccc(C)cc1)c1ccco1 (stereo not given)	-58	44	1.6	-6	0.6	9
Clc1cccc(OCCn2cncn2)c1Cl	-81	84*	1.8	2	0.2	-23
Cc1cc(C)nc(Nc2n[nH]c(-c3ccc(N)cc3)n2)n1	-16	-4	1.2	-1	1	.
O=C(NCc1cccs1)C1CCN(c2nccs2)CC1	56*	84*	0.4	-1	0.2	-4
Cc1ncc(CSc2nnnn2-c2ccccc2)c(N)n1	-13	64*	1.1	12	0.4	18
O=C(Nc1ccccc1)Nc1ccccn1	7	3	0.9	12	1	-10
CCCCP(=O)(CCCC)c1ccccc1C(=O)O	-11	-20	1.1	4	1.2	-15
SMILES	CYP2C9 inh	CYP2C19 inhib	CYP2C9 act	Ecoli WT expand	CYP2C19 act	tolC growth inh
CCCCCCC(=O)NC(Nc1ccc(S(N)(=O)=O)cc1)C(Cl)(Cl)Cl (stereo not given)	53*	10	0.5	8	0.9	.
CN(C)c1ccc(NC(=O)CC2NCCNC2=O)cc1 (stereo not given)	-12	-16	1.1	3	1.2	-15
CN(C1CCCCC1)S(=O)(=O)c1ccc(Cl)c(C(=O)O)c1	7	5	0.9	2	0.9	5
CC1=C(C(=O)Nc2ccccc2)C(c2ccccc2)N2C(=O)CSC2=N1 (stereo not given)	8	3	0.9	4	1	-14
COc1ccc(Cl)cc1NC(=O)C1CCCN(S(=O)(=O)c2cccc3nonc23)C1 (stereo not given)	.	.	.	-14	.	-20
CCc1nc2ccccc2c(C(=O)OCC(=O)Nc2cccc(S(=O)(=O)N3CCOCC3)c2)c1C	3	24	1	-7	0.8	.
Cc1nc2ccc(NS(=O)(=O)c3c(C)c(C)cc(C)c3C)cc2s1	74*	35	0.3	3	0.7	.
CC(=O)CC(c1ccc([N+](=O)[O-])cc1)c1c(O)c2ccccc2oc1=O (stereo not given)	76*	15	0.2	9	0.8	.
COc1ccccc1N1CCN(C(=O)C(C)N(c2ccccc2)S(C)(=O)=O)CC1 (stereo not given)	8	0	0.9	2	1	.

Bioassay records as filed in PubChem BioAssay.
